These results are taken from ChEMBL document CHEMBL3526151, “Reversible disulfide formation of the glutamate carboxypeptidase II inhibitor E2072 results in prolonged systemic exposures in vivo” (Drug Metab Dispos, 2012).

Common to all, as to type: ADME, organism-based
Data set [1] is described as follows: Cmax in Sprague-Dawley rat at 5 mg/kg, iv by LC-MS/MS analysis. Set-up: dose 5 mg/kg, route intravenous. Conditions: in vivo. The method in brief:
(§1)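 Male Sprague-Dawley rats (n = 5) given the homodisulfide intravenously at 5 mg/kg. Blood collected up to 7 days into heparin/NEM tubes. Plasma analyzed by LC-MS/MS for both monomer and dimer. Noncompartmental AUC, Cl and Vd calculated. Mean ± S.D.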

Data set [2] can be described thus: Tmax in Sprague-Dawley rat at 5 mg/kg, iv by LC-MS/MS analysis. Also on record: dose 5 mg/kg, route intravenous. The note with it: in vivo.
The nature of data set [3]: AUC(0 to last) in Sprague-Dawley rat at 5 mg/kg, iv by LC-MS/MS analysis. Set-up: time 0 - last, dose 5 mg/kg, route intravenous. The note with it: plasma. In short, it runs like this:
as §1

Data set [4] in a line: AUC(0 to infinity) in Sprague-Dawley rat at 5 mg/kg, iv by LC-MS/MS analysis. Also on record: dose 5 mg/kg, route intravenous, time infinity. Conditions: plasma. The method in brief:
as §1

A short description of data set [5]: Clearance in Sprague-Dawley rat at 5 mg/kg, iv by LC-MS/MS analysis. Set-up: dose 5 mg/kg, route intravenous. Conditions: in vivo. In short, it runs like this: as §1
Data set [6] in a line: Volume of distribution in Sprague-Dawley rat at 5 mg/kg, iv by LC-MS/MS analysis. Also on record: dose 5 mg/kg, route intravenous. The note with it: in vivo.
Data set [7] can be described thus: Elimination half life in Sprague-Dawley rat at 5 mg/kg, iv by LC-MS/MS analysis. Also on record: dose 5 mg/kg, route intravenous. Conditions: in vivo, read-out: beta t1/2 (converted). The method in brief: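 Male Sprague-Dawley rats received a single IV dose of either 10 mg/kg parent drug (n = 6) or 5 mg/kg homodisulfide (n = 5), in 50 mM HEPES-buffered saline, pH 7.4. Blood was collected into NEM-containing heparinized tubes for up to 7 days. Parent drug and homodisulfide in plasma were quantified by LC-MS/MS. Terminal t1/2β was calculated as 0.693/λz.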

One may read the Cmax as the highest concentration seen after dosing. What is called Tmax is the time at which the peak concentration occurs. As a reminder, the AUC(0-t) is the area under the concentration-time curve up to a stated or last time point. Read a low AUC(0-t) as low exposure. One may read the AUC(0-inf) as the area under the concentration-time curve extrapolated to infinity. By clearance is commonly meant the volume of plasma or blood freed of the substance per unit of time. Lower therefore signals inefficient removal. The Vd is the apparent volume that relates the amount in the body to the concentration in plasma or blood. A higher Vd goes with wide distribution into tissue.

In data set [1], `O=C(O)c1cccc(-c2cccc(CCSSCCc3cccc(-c4cccc(C(=O)O)c4)c3C(=O)O)c2C(=O)O)c1` came in with a Cmax of 104 µg/mL. Besides, the Tmax in data set [2] is 6.6 min. For the same molecule, the AUC(0-t) in data set [3] came to 2490 µg·h/mL. The AUC(0-inf) in data set [4] worked out at 3540 µg·h/mL. In data set [5], this molecule had a clearance of 1.5 mL/h/kg. The Vd in data set [6] is 209 L/kg. Moreover, the half-life in data set [7] is 101 h.
